Experimental data from ChEMBL document CHEMBL5653631, “A Potent and Selective ULK1 Inhibitor Suppresses Autophagy and Sensitizes Cancer Cells to Nutrient Stress” (iScience, 2018).

Legend:
[1] = biological target: Serine/threonine-protein kinase PAK 4 (Homo sapiens) (UniProt O96013); assay: Inhibition of human recombinant PAK4 at 40 nM related to control ULK1
[2] = biological target: Serine/threonine-protein kinase 10 (Homo sapiens) (UniProt O94804); assay: Inhibition of human recombinant LOK at 40 nM in presence of ATP by radiometric assay relative to control
[3] = biological target: ALK tyrosine kinase receptor (Homo sapiens) (UniProt Q9UM73); assay: Inhibition of human recombinant ALK at 40 nM related to control ULK1
Chain of ALK tyrosine kinase receptor (Homo sapiens) (Q9UM73 19-1620 limits assumed): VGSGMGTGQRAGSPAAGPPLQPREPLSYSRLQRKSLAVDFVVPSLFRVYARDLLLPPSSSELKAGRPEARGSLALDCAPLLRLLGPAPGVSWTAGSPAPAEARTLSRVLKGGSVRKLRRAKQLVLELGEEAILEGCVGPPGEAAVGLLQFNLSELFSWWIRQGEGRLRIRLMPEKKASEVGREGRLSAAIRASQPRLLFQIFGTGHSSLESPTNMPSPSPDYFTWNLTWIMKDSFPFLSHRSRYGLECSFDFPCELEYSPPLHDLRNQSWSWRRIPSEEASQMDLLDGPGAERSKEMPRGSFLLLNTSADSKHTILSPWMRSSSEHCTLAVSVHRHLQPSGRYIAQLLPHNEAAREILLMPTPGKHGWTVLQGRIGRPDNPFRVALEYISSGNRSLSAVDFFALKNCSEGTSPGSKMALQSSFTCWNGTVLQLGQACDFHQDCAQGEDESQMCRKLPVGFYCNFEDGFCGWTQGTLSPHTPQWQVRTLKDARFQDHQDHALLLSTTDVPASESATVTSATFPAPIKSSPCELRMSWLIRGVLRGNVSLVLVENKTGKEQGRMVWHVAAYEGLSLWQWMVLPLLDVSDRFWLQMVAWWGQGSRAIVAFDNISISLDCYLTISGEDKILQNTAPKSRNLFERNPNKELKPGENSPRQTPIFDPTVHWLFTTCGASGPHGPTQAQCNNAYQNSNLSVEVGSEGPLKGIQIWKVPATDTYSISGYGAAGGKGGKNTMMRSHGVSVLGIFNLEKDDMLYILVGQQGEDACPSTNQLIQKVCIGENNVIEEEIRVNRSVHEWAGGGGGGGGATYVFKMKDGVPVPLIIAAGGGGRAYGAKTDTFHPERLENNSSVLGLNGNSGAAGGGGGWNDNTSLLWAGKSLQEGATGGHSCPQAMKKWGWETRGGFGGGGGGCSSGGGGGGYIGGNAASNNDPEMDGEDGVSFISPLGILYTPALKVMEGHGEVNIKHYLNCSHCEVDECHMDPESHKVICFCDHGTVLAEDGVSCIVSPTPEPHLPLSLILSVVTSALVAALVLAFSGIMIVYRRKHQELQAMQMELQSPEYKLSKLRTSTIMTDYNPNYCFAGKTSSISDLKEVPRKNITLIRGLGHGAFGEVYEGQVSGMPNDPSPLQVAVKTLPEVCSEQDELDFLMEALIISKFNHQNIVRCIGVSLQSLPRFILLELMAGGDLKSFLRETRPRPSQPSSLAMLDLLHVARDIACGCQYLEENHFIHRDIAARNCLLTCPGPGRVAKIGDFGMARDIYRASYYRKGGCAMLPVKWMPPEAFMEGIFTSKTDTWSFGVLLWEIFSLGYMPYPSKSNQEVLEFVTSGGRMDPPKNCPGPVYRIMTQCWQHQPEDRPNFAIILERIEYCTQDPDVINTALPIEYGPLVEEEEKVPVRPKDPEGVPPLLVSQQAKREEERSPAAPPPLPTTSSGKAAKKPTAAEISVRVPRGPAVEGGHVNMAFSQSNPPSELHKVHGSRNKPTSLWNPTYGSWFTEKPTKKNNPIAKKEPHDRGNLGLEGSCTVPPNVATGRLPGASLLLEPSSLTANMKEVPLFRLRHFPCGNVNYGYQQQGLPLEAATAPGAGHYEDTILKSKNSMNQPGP
How it was run: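 Radiometric activity assays in a panel of 327 human recombinant kinases, each run in duplicate at one inhibitor concentration. Activity remaining is expressed as percent of vehicle control, and percent inhibition is calculated as 100% minus percent activity remaining.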

[4] = biological target: Homeodomain-interacting protein kinase 2 (Homo sapiens) (UniProt Q9H2X6); assay: Inhibition of human recombinant HIPK2 at 500 nM in presence of ATP by radiometric assay relative to control
Chain of Homeodomain-interacting protein kinase 2 (Homo sapiens) (Q9H2X6 whole entry, looked up): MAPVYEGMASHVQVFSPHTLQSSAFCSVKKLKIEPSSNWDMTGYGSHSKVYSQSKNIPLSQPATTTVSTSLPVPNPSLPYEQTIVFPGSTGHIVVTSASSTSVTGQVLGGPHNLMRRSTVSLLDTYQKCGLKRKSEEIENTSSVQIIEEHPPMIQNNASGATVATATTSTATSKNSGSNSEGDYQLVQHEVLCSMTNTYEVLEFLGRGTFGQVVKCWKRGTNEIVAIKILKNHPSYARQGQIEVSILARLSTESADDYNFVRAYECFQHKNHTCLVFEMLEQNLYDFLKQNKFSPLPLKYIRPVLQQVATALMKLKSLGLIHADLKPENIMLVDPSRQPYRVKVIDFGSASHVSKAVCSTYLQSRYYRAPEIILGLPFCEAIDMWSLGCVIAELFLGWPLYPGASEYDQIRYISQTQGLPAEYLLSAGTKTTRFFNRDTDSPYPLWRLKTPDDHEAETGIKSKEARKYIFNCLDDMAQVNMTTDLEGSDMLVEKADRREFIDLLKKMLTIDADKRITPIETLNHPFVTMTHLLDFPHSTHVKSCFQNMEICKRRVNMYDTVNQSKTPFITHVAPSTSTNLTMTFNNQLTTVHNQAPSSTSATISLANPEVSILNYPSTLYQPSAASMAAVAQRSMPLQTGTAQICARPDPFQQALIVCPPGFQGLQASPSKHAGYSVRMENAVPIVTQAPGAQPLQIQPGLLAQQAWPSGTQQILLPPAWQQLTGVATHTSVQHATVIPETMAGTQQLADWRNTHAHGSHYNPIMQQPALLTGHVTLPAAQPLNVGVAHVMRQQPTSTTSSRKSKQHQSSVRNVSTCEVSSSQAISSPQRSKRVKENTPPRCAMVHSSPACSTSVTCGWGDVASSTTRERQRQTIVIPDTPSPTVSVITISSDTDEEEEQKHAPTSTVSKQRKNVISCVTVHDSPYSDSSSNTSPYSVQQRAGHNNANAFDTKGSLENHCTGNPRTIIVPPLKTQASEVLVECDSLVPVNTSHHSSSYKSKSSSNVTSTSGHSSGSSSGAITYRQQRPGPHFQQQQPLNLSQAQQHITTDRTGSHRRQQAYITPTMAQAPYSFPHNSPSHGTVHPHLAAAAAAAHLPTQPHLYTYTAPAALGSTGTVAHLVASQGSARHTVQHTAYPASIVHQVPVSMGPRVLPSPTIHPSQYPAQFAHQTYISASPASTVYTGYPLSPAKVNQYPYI

[5] = biological target: T1, Serine/threonine-protein kinase BRSK2 (Homo sapiens) (UniProt Q8IWQ3); assay: Inhibition of human recombinant BRSK2 at 500 nM in presence of ATP by radiometric assay relative to control
T1 sequence (whole entry): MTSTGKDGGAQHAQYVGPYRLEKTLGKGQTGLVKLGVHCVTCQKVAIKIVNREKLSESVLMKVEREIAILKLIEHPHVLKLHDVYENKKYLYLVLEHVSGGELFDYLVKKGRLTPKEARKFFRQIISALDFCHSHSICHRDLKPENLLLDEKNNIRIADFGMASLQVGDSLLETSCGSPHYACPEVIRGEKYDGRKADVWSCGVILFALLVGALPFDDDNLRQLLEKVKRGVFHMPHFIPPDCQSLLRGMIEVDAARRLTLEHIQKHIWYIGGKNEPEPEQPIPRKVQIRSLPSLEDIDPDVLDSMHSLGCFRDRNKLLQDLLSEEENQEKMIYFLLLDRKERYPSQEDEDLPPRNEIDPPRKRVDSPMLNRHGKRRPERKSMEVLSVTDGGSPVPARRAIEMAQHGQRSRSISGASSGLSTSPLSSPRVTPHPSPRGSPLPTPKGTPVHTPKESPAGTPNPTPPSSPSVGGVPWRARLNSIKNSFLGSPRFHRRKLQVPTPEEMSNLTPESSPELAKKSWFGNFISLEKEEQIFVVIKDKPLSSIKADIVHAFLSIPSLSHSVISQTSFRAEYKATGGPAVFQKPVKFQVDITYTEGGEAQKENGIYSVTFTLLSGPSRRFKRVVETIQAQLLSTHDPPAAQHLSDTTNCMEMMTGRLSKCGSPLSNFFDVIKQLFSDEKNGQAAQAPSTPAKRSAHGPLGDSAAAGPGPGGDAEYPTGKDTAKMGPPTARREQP
How it was run: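 Recombinant human kinase panel (327 kinases) run as radiometric activity assays, each kinase in duplicate at one compound concentration. Activity remaining expressed relative to vehicle control; percent inhibition taken as 100% minus % activity remaining.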

[6] = biological target: Macrophage colony-stimulating factor 1 receptor (Homo sapiens) (UniProt P07333); assay: Inhibition of human recombinant FMS at 500 nM in presence of ATP by radiometric assay relative to control
[7] = biological target: T2, Calcium/calmodulin-dependent protein kinase type IV (Homo sapiens) (UniProt Q16566); assay: Inhibition of human recombinant CaMK4 at 500 nM related to control ULK1
T2 sequence (whole entry): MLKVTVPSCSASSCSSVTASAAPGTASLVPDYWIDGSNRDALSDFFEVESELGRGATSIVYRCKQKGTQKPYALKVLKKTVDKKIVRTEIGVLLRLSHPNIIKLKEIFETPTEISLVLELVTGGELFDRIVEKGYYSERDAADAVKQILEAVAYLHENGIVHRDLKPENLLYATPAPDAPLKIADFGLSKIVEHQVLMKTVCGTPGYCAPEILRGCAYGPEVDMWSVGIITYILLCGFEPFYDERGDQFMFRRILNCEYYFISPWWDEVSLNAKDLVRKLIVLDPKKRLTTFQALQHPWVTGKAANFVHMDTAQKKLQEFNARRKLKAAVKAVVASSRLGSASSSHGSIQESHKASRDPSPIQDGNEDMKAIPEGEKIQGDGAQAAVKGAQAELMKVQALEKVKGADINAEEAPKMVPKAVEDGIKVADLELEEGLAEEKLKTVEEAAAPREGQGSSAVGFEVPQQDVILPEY

[8] = biological target: T3, Protein kinase C zeta type (Homo sapiens) (UniProt Q05513); assay: Inhibition of human recombinant PKCz at 500 nM related to control ULK1
T3 sequence (whole entry): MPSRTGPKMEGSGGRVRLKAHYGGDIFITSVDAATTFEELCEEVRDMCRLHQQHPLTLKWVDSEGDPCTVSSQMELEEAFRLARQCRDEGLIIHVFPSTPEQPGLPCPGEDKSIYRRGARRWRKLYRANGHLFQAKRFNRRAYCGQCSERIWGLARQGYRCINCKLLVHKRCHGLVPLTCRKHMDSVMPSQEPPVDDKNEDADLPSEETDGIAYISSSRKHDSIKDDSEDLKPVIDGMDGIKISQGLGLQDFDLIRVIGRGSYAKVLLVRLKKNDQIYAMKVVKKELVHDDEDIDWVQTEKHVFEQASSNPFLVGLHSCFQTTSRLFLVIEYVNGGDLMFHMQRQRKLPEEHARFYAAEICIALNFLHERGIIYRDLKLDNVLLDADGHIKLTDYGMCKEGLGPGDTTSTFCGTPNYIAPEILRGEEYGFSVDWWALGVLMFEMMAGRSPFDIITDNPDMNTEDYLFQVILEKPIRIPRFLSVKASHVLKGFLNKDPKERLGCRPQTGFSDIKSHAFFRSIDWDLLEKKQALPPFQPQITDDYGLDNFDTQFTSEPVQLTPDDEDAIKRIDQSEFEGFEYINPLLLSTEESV

[9] = biological target: Macrophage-stimulating protein receptor (Homo sapiens) (UniProt Q04912); assay: Inhibition of human recombinant RON at 500 nM related to control ULK1
Chain of Macrophage-stimulating protein receptor (Homo sapiens) (Q04912 25-304 limits assumed): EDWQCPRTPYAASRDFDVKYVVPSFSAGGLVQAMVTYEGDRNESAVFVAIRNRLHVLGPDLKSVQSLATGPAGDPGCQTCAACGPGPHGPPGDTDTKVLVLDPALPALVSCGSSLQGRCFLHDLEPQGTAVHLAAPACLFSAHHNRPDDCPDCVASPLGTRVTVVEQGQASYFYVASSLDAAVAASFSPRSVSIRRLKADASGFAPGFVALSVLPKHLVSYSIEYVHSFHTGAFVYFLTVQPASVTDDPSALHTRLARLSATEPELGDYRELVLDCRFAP
Chain of Macrophage-stimulating protein receptor (Homo sapiens) (Q04912 310-1400 limits assumed): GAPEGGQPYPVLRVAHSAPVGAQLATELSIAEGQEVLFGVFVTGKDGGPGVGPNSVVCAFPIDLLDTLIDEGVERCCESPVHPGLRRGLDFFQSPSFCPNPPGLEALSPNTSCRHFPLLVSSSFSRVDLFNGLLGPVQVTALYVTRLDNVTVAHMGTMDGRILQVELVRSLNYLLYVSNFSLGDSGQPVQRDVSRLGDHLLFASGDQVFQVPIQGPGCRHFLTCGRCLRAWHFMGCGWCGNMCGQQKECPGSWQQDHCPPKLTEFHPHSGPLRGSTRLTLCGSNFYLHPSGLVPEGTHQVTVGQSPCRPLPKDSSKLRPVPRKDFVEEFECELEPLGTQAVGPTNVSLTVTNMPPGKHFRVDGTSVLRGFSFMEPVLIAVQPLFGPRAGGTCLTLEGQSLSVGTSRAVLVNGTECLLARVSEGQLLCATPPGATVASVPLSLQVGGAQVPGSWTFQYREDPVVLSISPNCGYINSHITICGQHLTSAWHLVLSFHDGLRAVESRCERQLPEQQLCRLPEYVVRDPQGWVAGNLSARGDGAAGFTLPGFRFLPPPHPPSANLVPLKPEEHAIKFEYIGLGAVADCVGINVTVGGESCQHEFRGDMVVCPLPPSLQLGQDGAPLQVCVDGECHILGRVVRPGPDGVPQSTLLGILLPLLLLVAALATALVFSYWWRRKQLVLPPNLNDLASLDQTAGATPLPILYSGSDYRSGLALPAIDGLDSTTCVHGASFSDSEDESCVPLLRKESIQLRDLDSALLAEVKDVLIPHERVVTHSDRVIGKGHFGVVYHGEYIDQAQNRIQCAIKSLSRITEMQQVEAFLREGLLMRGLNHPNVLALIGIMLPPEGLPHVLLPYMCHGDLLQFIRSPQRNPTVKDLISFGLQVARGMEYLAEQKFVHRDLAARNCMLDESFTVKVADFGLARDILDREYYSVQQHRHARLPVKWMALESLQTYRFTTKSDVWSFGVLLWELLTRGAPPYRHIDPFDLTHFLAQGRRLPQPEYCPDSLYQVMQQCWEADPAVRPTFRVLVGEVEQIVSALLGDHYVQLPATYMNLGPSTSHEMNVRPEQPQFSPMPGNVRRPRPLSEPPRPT

[10] = biological target: Maternal embryonic leucine zipper kinase (Homo sapiens) (UniProt Q14680); assay: Inhibition of human recombinant MELK at 500 nM in presence of ATP by radiometric assay relative to control
[11] = biological target: Cyclin-dependent kinase 18 (Homo sapiens) (UniProt Q07002); assay: Inhibition of human recombinant PCTAIRE3 at 15 nM related to control ULK1
Chain of Cyclin-dependent kinase 18 (Homo sapiens) (Q07002 whole entry): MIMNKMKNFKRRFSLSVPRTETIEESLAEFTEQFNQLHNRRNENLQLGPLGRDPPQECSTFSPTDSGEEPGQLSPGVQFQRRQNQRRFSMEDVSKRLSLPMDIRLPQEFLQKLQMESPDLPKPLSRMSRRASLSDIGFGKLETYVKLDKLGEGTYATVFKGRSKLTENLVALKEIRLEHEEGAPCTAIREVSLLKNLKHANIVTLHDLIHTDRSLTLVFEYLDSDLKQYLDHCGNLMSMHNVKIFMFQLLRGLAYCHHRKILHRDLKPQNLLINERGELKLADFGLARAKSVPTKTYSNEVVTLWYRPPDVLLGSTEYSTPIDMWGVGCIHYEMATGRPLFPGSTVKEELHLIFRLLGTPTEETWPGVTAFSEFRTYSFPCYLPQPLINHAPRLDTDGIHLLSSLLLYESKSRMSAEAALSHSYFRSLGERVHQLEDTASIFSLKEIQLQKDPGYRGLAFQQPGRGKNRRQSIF

[12] = biological target: Vascular endothelial growth factor receptor 3 (Homo sapiens) (UniProt P35916); assay: Inhibition of human recombinant FLT4 at 15 nM in presence of ATP by radiometric assay relative to control

O=C(N[C@@H](C1CC1)C(F)(F)F)c1cc(-c2cnn3cc(-c4ccc(F)cc4)cnc23)cs1
fold change (FC) [1]: 0.11
inhibition [2]: 0%
fold change (FC) [3]: 0

CNC(=O)c1ccccc1Oc1nc(Nc2cc(OC)c(OC)c(OC)c2)ncc1Br
inhibition [4]: 0%
inhibition [5]: 3%
inhibition [6]: 19%
fold change (FC) [7]: 0
fold change (FC) [8]: 0
fold change (FC) [9]: 0.01
inhibition [10]: 0%

CC(C)[C@H](NC(=O)c1cc(-c2cnn3cc(-c4ccc(OCCN5CCCCC5)cc4)cnc23)cs1)C(F)(F)F
fold change (FC) [11]: 0.76
inhibition [12]: 35%
